# An excerpt weighted towards active compounds, which were near 1.9% of everything screened.
# SUMO1 PPI mod: alters human SUMO1 binding to SIM partners; P63165; SUMO1 binding to a labelled peptide, TR-FRET, 1 h; inhibition, % at 20 µM; hit rate 0.33% among 360,000; AID 602429; in the data active = inhibition above about 37%
# Target sequence (P63165 whole entry, looked up): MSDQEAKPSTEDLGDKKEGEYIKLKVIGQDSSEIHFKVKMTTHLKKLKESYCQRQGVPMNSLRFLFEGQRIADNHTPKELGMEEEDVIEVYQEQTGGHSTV
# Scp-1 inhibitor: Scp-1 (human) phosphatase inhibition; Q9GZU7; AID 493091; Recombinant Scp1, phosphopeptide, malachite green phosphate absorbance; hit rate 0.88% among 340,000; inhibition, % at 20 µM;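 active = inhibition above about 50% at 20 µM, limit read from the data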;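 also: plate controls were DMSO wells with enzyme for no effect and wells lacking enzyme for full effect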
# Target sequence (Q9GZU7 76-261 limits assumed): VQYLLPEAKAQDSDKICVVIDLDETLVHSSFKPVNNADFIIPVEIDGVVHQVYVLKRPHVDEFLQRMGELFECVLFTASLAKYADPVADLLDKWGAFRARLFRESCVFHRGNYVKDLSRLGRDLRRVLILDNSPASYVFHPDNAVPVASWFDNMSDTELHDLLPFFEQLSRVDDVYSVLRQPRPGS
#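 System: SCP-1 catalytic domain; Reagent: Phospho 17-mer peptide substrate; Doses: one concentration, 20 µM, with 1.0% DMSO; Incubation: 45 min room-temperature reaction, 5 min colour, 30 min stabiliser; Signal: Phosphate-binding colour reagent, absorbance read at 630 nm.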
# LMPTP block: LMPTP (human) inhibition; inhibition, % at 20 µM; hit rate 0.22% among 360,000; AID 651560; recombinant LMPTP-A, OMFP fluorogenic substrate, fluorescence intensity;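 active = compounds that cut the enzyme signal by at least half of the control window in the single-dose screen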;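 also: plate controls were DMSO wells with enzyme plus substrate for no effect and substrate without enzyme for full effect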
# Target sequence (P24666 whole entry, looked up): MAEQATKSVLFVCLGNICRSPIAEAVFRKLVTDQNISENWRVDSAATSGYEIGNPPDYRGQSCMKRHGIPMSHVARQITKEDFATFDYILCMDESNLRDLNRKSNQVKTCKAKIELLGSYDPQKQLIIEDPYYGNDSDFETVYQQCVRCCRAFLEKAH
#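 Test system: LMPTP-A, protein tyrosine phosphatase of low molecular weight; Input: 0.625 nM enzyme; Incubation: 50 min dark incubation at room temperature; Signal: endpoint fluorescence intensity from OMFP dephosphorylation; Read-out basis: % inhibition versus control wells.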
# STEP block: inhibitors of human striatal-enriched phosphatase STEP. inhibition, % at 20 µM. hit rate 0.25% among 360,000. recombinant STEP, OMFP fluorogenic substrate, fluorescence. P54829;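 active = inhibition at 20 µM, scaled per plate between control wells, above about 37%, limit read from the data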;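 also: 0% = DMSO with enzyme and substrate and 100% = substrate only without enzyme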
#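 Measure: Control-normalized % inhibition with plate pattern correction | Test system: STEP phosphatase, cell-free reaction | Medium: pH 6.0 Bis-Tris with DTT and Tween 20 | Technique: Fluorescence, 480/540 nm | Times: Reaction 20 min, ambient temperature | Doses: Single compound dose of 20 µM, 1% DMSO final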
# FAS TE block: blocks the thioesterase domain of human fatty acid synthase | hit rate 0.67% among 360,000 | P49327 | recombinant FAS-TE, OMFH fluorogenic substrate, fluorescence endpoint | inhibition, % at 15 µM;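 active = compounds whose normalised, plate-corrected inhibition of enzyme fluorescence in the single-dose primary screen is 50% or more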;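 also: 0% = DMSO with enzyme and 100% = substrate without enzyme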
# FAS-TE inh conf: FAS thioesterase (human) inhibition, confirmation | shares compounds with FAS TE block | recombinant FAS-TE, OMFH fluorogenic substrate, fluorescence | inhibition, % at 15 µM | hit rate 45% among 2,300 | AID 624325;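 active = compounds inhibiting the enzyme by at least 50% at 15 µM in any one of the replicates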;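 also: 0% = enzyme with DMSO only and 100% = wells lacking enzyme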
# The depositor's hits bear a star; / = no result shown.
SMILES,SUMO1 PPI mod,Scp-1 inhibitor,LMPTP block,STEP block,FAS TE block,FAS-TE inh conf
Cc1cccc(NS(=O)(=O)c2ccc(C(=O)NCC(c3ccco3)N(C)C)cc2)c1C (configuration not stated),6.5,-0.1,0.0,-2.6,-4.3,/
O=c1c(-c2ccco2)nc2ccccc2n1C(c1ccccn1)c1nc2ccccc2[nH]1 (configuration not stated),-14.8,/,3.5,/,/,/
O=C(CCCN1C(=O)/C(=C/c2ccccc2Cl)SC1=S)Nc1ccccn1,-18.4,0.6,2.4,-0.9,34.3,/
COc1ccc(NC(=O)c2c[nH]n3c(=O)cc(C4CCN(C(=O)OC(C)(C)C)CC4)nc23)cc1Cl,11.9,12.8,5.2,-0.3,29.9,/
Cc1ccc(NC(=O)/C(=C\c2ccccc2)NC(=O)/C=C/c2ccccc2)cc1,-1.1,-14.7,-0.8,-0.7,72.7*,2.0
Cc1ccc(NS(=O)(=O)Cc2ccccc2)cc1Cl,6.0,-3.0,1.5,-2.0,7.3,/
Cc1cc(C)c(Nc2cc(S(=O)(=O)O)c(N)c3c2C(=O)c2ccccc2C3=O)c(C)c1,74.0*,27.4,33.3,1.6,74.9*,45.7
COc1ccc(C2=C(C=C(C#N)C#N)C(c3ccccc3C)c3ccccc3O2)cc1OC (configuration not stated),-3.4,-11.7,3.8,5.2,69.2*,17.9
O=C(O)CN1C(=O)/C(=C2\SC(=S)N(C(Cc3ccccc3)C(=O)O)C2=O)c2ccccc21 (configuration not stated),2.2,4.5,3.4,36.8,-2.8,/
CC(C)(C)OC(=O)N1CCC(c2cc(=O)n3[nH]cc(C(=O)Nc4ccc(F)c(Cl)c4)c3n2)CC1,50.6*,6.0,5.6,-2.3,76.8*,64.4*
CC(C)(C)NC(=O)C(c1cc2ccccc2o1)n1c(-c2ccc(-c3ccccc3)cc2)nc2ccccc21 (configuration not stated),0.7,/,16.4,/,/,/
Cc1cc(-c2ccc(/C=N/n3cnnc3)o2)c(C)c([N+](=O)[O-])c1,-20.9,4.5,1.3,0.4,59.6*,39.3*
CC(C)(C)c1ccc(COC(=O)CN2C(=O)NC3(CCCC3)C2=O)cc1,4.5,-4.9,2.9,0.5,67.6*,76.2*
COc1ccc(/C=C2\SC(=S)N(C(Cc3ccccc3)C(=O)O)C2=O)cc1 (configuration not stated),-14.0,-4.5,0.4,6.8,5.8,/
CC[C@]12c3[nH]c4ccccc4c3CCN1C(=O)C(CC(=O)NCCC1=CCCCC1)C[C@@H]2C(=O)N1CCN(C(=O)c2ccco2)CC1 (some centres not stated),-1.5,-4.2,0.2,-0.2,12.8,/
O=C(CCN1C(=O)/C(=C/c2ccccc2Cl)SC1=S)Nc1cccnc1,-8.4,-4.3,3.2,2.6,62.1*,2.9
Cc1cc(C(=O)COC(=O)c2ccc(F)cc2)c(C)n1C,-0.4,-3.9,-0.6,-2.5,-1.3,/
O=C(CSc1ncnc2c1cnn2-c1ccccc1)NC1CCS(=O)(=O)C1 (configuration not stated),-8.7,-8.2,0.0,0.8,64.0*,72.2*
COc1ccc(Cl)cc1-c1cc(C(=O)NCc2cccc(Cl)c2)[nH]n1,5.7,/,2.6,-0.5,50.6*,51.1*
O=C(NN1C(=O)c2ccccc2NC1c1ccc([N+](=O)[O-])o1)c1ccccc1 (configuration not stated),-18.0,0.2,-0.8,0.2,52.2*,40.0
COc1ccccc1NC(=O)c1ccc2c(c1)C(=O)N(Cc1ccco1)C2=O,-5.2,-1.8,-0.4,0.0,-3.3,/
CCN(CC)CCN(C(=O)c1ccc(S(=O)(=O)N2CCCCC2)cc1)c1nc2cc3c(cc2s1)OCO3,3.3,8.3,-0.7,3.7,52.6*,9.0
COc1cc(-c2coc3c(C(=O)NCc4ccc(C(F)(F)F)cc4)cccc23)ccc1O,6.0,/,9.3,2.0,22.6,/
Cc1ccc(C(=O)NCC(=O)OCc2nnc(-c3ccc([N+](=O)[O-])cc3)o2)s1,-21.5,-1.7,1.7,4.9,53.2*,64.7*
COc1ccc2c(c1)C(=O)N1[C@H]3c4cc(C)ccc4OC[C@@H]3[C@H](c3ccccc3)[C@]1(C)C(=O)N2,1.2,2.6,3.1,-0.3,73.3*,35.2
O=C(CC1C[C@H](C(=O)N2CCOCC2)[C@@]2(CCC3CCCC3)c3[nH]c4ccccc4c3CCN2C1=O)NCCC1=CCCCC1 (some centres not stated),0.8,12.3,0.7,1.9,73.2*,38.5*

# Screening data as filed in PubChem.
